Screening data (PubChem BioAssay)
thrombin 1536: human alpha-thrombin inhibitors, primary screen, counter-screen for coagulation protease inhibitor project, biochemical, 1536-well, fluorogenic AMC substrate; Boc-VPR-AMC fluorogenic substrate cleavage; hit rate 0.26% among 220,000; Prothrombin (Homo sapiens), P00734; inhibition, % at 5 µM;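 active means inhibition at or above 40%; inactive means inhibition below 40%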;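 further: 0% = enzyme with no compound and 100% = wells without enzyme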
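Material: human alpha-thrombin protein. Incubation: reaction at ambient temperature. Technique: fluorescence of released AMC, ex 355 nm, em 460 nm. Control set: no-compound enzyme wells and no-enzyme blanks. Also added: Boc-VPR-AMC substrate, 15 µM final. Buffer or medium: pH 7.5 Tris (50 mM) with NaCl 150 mM, Tween 20 0.05%.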
EP2 antag: human EP2 receptor antagonists, primary screen, TR-FRET cAMP, C6 glioma cells; Prostaglandin E2 receptor EP2 subtype (Homo sapiens), P43116; C6 glioma cells expressing human EP2; cells stimulated with saturating PGE2; inhibition, % at 25 µM; hit rate 0.52% among 260,000; AID 1422, 2008;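 active means percent inhibition above 40 after rounding to a whole number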;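 further: rat C6 glioma host cells with rolipram phosphodiesterase inhibitor present; the protocol text gives 20 µM as final concentration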
Target sequence (P43116 whole entry, looked up): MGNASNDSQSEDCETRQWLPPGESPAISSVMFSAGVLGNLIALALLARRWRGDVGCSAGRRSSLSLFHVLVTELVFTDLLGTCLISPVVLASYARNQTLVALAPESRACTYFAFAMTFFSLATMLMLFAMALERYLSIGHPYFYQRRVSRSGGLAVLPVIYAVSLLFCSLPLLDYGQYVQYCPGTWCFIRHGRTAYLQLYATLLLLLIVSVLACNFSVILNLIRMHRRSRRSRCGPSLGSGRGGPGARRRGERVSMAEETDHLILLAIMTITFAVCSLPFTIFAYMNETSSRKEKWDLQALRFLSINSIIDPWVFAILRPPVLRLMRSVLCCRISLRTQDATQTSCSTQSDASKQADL
EP2 mod: EP2 receptor modulators, cAMP readout, primary screen, cell-based, HTRF cAMP, PGE2 stimulation; Prostaglandin E2 receptor EP2 subtype (Homo sapiens), P43116; EP2-expressing cells, cAMP HTRF FRET, PGE2 co-stimulation; induction, % at 25 µM; hit rate 0.83% among 260,000;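 active means compounds whose cAMP rise, as percent of the full-agonist control response, exceeds 60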;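 further: rat C6 glioma line stably carrying human EP2 under a CMV promoter; the protocol text gives 20 µM as final concentration; 100% = response of wells given 1 µM PGE2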
FXIIa inh: human FXIIa protease inhibitors, primary screen, biochemical, 1536-well. Coagulation factor XII (Homo sapiens), P00748. purified FXIIa, Boc-QGR-AMC fluorogenic substrate, 2 h. inhibition, % at 5 µM. hit rate 0.3% among 220,000. AID 800, 2007; in the data active means inhibition above about 40%;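 further: 0% = enzyme with no compound and 100% = blank without enzyme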
hK5 inh: human KLK5 protease inhibitors, primary screen, biochemical, 1536-well. hit rate 0.59% among 210,000. AID 873, 2007. inhibition, % at 5 µM. recombinant hK5, fluorogenic AMC substrate cleavage;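 active means inhibition of 40% or more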;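 further: 0% = enzyme controls without compound and 100% = no-enzyme blanks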
Target sequence (Q9Y337 67-293 limits assumed): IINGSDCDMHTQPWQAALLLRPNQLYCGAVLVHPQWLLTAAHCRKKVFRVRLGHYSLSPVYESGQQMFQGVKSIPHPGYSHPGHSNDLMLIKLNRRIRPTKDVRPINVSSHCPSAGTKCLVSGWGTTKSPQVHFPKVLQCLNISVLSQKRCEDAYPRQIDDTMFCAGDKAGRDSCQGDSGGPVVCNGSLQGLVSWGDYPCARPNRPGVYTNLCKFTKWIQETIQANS
FXIa inh 1536: human FXIa protease inhibitors, primary screen, biochemical, 1536-well | inhibition, % at 5 µM | hit rate 0.14% among 220,000 | Coagulation factor XI (Homo sapiens), P03951 | purified FXIa, Boc-Glu-Ala-Arg-AMC fluorogenic substrate;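 active means inhibition of at least 40%; inactive means inhibition below 40%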;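 further: fluorescence of freed AMC excited at 355 nm; 0% = enzyme without compound and 100% = no enzyme blank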
An asterisk follows results filed as active; nt = not tested or not shown; ! = repeats disagree. An excerpt weighted towards active compounds, which were near 2.1% of everything screened.

SMILES	thrombin 1536	EP2 antag	EP2 mod	FXIIa inh	hK5 inh	FXIa inh 1536
COc1ccc(-n2c3c(cc(C(=O)N4CCC(C)CC4)c2=O)C(=O)CC(C)(C)C3)cc1	-6	7	0	9	-1	1
O=C(CCCC(=O)NC1CCCCC1)Nc1nccs1	nt	8	-15	nt	nt	nt
O=C(Nc1ccc(F)cc1F)c1ccc(-n2cccn2)nc1	-2	7	-46	4	0	-4
CC(=O)c1ccc(N2CCN(C(=O)c3cc(-c4ccc5c(c4)OCO5)nc4ccccc34)CC2)cc1	0	14	10	-7	82*	-6
COC(=O)c1ccc(NC(=O)CSC2=NCCN2)cc1	-14	6	19	5	-23	-1
Cc1ccccc1C1C2=C(CCCC2=O)NC2=C1C(=O)CCC2	nt	12	3	nt	nt	nt
CCCOc1cccc(OCCSc2nc(C)cc(=O)[nH]2)c1	-2	4	47	-1	-13	-8
CCSC1=NC(C)(C)CC(C)O1 (stereo unspecified)	nt	17	1	nt	nt	nt
CCc1ccc2[nH]c(=O)c(CN(C(=S)NCCc3ccccc3)C3CCCCC3)cc2c1	nt	3	14	nt	nt	nt
O=C1C(=Cc2cccnc2)C(=O)c2ccccc21	nt	42*	-117	nt	nt	nt
Cn1c(=S)n(/N=C/c2ccc3c(c2)OCO3)c2ccccc21	2	7	64*	8	-19	-10
COc1ccc(S(=O)(=O)N2CCCCCC2)cc1NC(=O)Cc1cc(OC)c(OC)c(OC)c1	2	11	10	13	-7	6
CC(O)CNc1nc(-c2cccc(Cl)c2)nc2ccccc12 (stereo unspecified)	nt	8	-64	nt	nt	nt
Cc1ccc(NCCC(=O)c2ccc(Cl)cc2)cc1C	8	7	-17	13	47*	4
O=C1C=C(NCCc2cc(Br)c(O)c(Br)c2)C(=O)c2ncccc21	nt	104*	-49	nt	nt	nt
O=S(=O)(NCC1CCCO1)c1ccc(S(=O)(=O)N(Cc2cccs2)C2CC2)cc1 (stereo unspecified)	nt	9	-66	nt	nt	nt
COc1ccc(-c2[nH]ncc2C2N=C(N)Nc3nc4ccccc4n32)cc1 (stereo unspecified)	9	2	2	31	18	47*
Cc1cc(N/N=C/c2ccc(O)cc2O)nc(-c2ccccc2O)n1	-6	80*	-57	5	-37	1
O=C(Cc1cccs1)N(Cc1cccs1)C1(C(=O)NC2CCCC2)CCCCC1	-3	9	34	2	-16	2
Cc1ccc2cc(CN(Cc3cccs3)C(c3nnnn3C3CCCCC3)C(C)C)c(=O)[nH]c2c1 (stereo unspecified)	nt	14	39	nt	nt	nt
O=C(Cc1n[nH]c(=O)c2ccccc12)N1CCC(n2nnc(-c3ccccc3)n2)CC1	nt	nt	-76	nt	nt	nt
COc1ccc(C[C@@H]2C(=O)N[C@H](C)C(=O)N(C)[C@@H]3Cc4ccc(cc4)Oc4cc(ccc4O)C[C@@H](C(=O)N[C@@H](C)C(=O)N[C@H](C)C(=O)N2C)N(C)C3=O)cc1	nt	41*	26	nt	nt	nt
O=C(Nc1nnc(-c2ccccc2)o1)c1nc2ccccc2s1	-3	45*	-14	8	-23	1
COc1ccc2[nH]c3c(=S)nc[nH]c3c2c1	-14	12	62*	5	3	-2
CCOc1ccc(OCC)c(NC(=O)CSc2nnc(-c3ccc(C)cc3)o2)c1	nt	18	-11	nt	nt	nt
SMILES	thrombin 1536	EP2 antag	EP2 mod	FXIIa inh	hK5 inh	FXIa inh 1536
Nc1sc2c(c1C(=O)c1ccc(Cl)cc1)CCC2	nt	15	83*	nt	nt	nt
Cc1cccc(NC(=S)N(Cc2cc3c(C)cc(C)cc3[nH]c2=O)CC2CCCO2)c1 (stereo unspecified)	nt	7	27	nt	nt	nt
Cc1nn(-c2ccccc2)c(N)c1C(O)(C(F)(F)F)C(F)(F)F	26	4	11	24	42*	5
CC(=O)c1ccc(N2C(=O)C3C(C2=O)C(C(=O)c2ccc(Cl)cc2)N2CCCC32)cc1 (stereo unspecified)	9	14	-6	8	42*	12
CC12CCC(c3c(C(=O)Nc4nccs4)nn(-c4ccccc4)c31)C2(C)C (stereo unspecified)	14	10	32	22	52*	12
CCOC(=O)c1c(NC(=O)c2cccs2)sc2c1CCC2	nt	76*	nt	nt	nt	nt
CCOC(=O)c1c(N)sc(N)c1C(=O)OCC	5	11	33	12	-4	6
Cc1cccc2cc(C#N)c(SCC(=O)Nc3sc4c(c3C#N)CCCC4)nc12	nt	18	31	nt	nt	nt
CC(C)(C)SCCNS(=O)(=O)c1ccccc1	22	14	-7	50*	43*	13
CCN(CC)S(=O)(=O)c1cccc(NC(=O)/C=C/c2cccc([N+](=O)[O-])c2)c1	95*	16	2	4	67*	9
COc1ccc2[nH]c(=O)c(CN(Cc3cccs3)Cc3nnnn3C(C)(C)C)cc2c1	-6	8	55	27	-31	-4
CCC(CO)NC(=O)C(=O)NCC1CCCO1 (stereo unspecified)	nt	5	-31	nt	nt	nt
CC[C@H](Cn1nc(-c2cccs2)ccc1=O)NC(=O)c1snnc1C	nt	nt	-10	nt	nt	nt
Cc1c2cc[n+](CCN3CCCCC3)cc2c(C)c2c1[nH]c1ccc(O)cc12	nt	51*	14	nt	nt	nt
Cc1ccsc1C(=O)NCCC(c1ccccc1)c1ccccc1	17	5	11	48*	35	17
CC(=O)c1[nH]c(C)c(C(C)=O)c1C	8	9	7	30	47*	3
CC1=C(C#N)c2nc(N)c(C#N)c(C)c2/C1=C\c1ccc(N2CCOCC2)cc1	nt	6	-34	nt	nt	nt
CCCCc1c(C)nc2ccc(Br)cc2c1SCCC#N	99*	12	56	7	47*	10
COc1cc(/C=C(/C#N)C(=O)c2c(C)[nH]c3ccccc23)ccc1OCC#N	14	4	3	25	42*	22
CCOC(=O)/C(C(=O)Nc1ccccc1Cl)=C1/NC(C)(C)Cc2ccccc21	0	7	36	17	5	4
N#Cc1ccc(NC(=O)CSc2nc(N)c(C#N)cc2C#N)cc1	nt	43*	-5	nt	nt	nt
O=S1(=O)c2ccccc2N=NN1Cc1cc(Cl)cc(Cl)c1	0	11	11	16	-26	1
